Experiments:
[1] = Selectivity index, ratio of TC50 for african green monkey Vero cells to IC50 for Coxsackievirus B5 infected in african green monkey Vero cells; type: toxicity, cell-based; settings: read-out: Selectivity Index
In short: (§1)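 SI is calculated as TC50 (50% inhibition of Vero cell growth) divided by IC50 (50% inhibition of the respective CVB subtype's growth, from the CPE assay in Vero cells, ribavirin as positive control).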

[2] = Selectivity index, ratio of TC50 for african green monkey Vero cells to IC50 for Coxsackievirus B3 infected in african green monkey Vero cells; type: toxicity, cell-based; settings: read-out: Selectivity Index; in short: as §1
[3] = Selectivity index, ratio of TC50 for african green monkey Vero cells to IC50 for Coxsackievirus B1 infected in african green monkey Vero cells; type: toxicity, cell-based; settings: read-out: Selectivity Index; in short: as §1
[4] = Cytotoxicity against african green monkey Vero cells assessed as inhibition of cell growth after 24 hrs by CPE assay; type: cell-based; settings: chlorocebus sabaeus, read-out: TC50
Coxsackievirus [5] = assay: Antiviral activity against Coxsackievirus B1 infected in african green monkey Vero cells assessed as reduction in viral-induced cytopathic effect; type: functional, organism-based
In short: (§2)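 Vero (African green monkey kidney) cells were infected with the CVB subtype and scored by viral cytopathogenic effect (CPE) reduction, with ribavirin as the positive control. IC50 is the concentration that inhibits CVB growth by 50%.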

Coxsackievirus [6] = assay: Antiviral activity against Coxsackievirus B2 infected in african green monkey Vero cells assessed as reduction in viral-induced cytopathic effect; type: functional, organism-based; in short: as §2
Coxsackievirus [7] = assay: Antiviral activity against Coxsackievirus B5 infected in african green monkey Vero cells assessed as reduction in viral-induced cytopathic effect; type: functional, organism-based; in short: as §2
Coxsackievirus [8] = assay: Antiviral activity against Coxsackievirus B3 infected in african green monkey Vero cells assessed as reduction in viral-induced cytopathic effect; type: functional, organism-based; in short: as §2
Coxsackievirus [9] = assay: Antiviral activity against Coxsackievirus B6 infected in african green monkey Vero cells assessed as reduction in viral-induced cytopathic effect; type: functional, organism-based; in short: as §2
[10] = Selectivity index, ratio of TC50 for african green monkey Vero cells to IC50 for Coxsackievirus B6 infected in african green monkey Vero cells; type: toxicity, cell-based; settings: read-out: Selectivity Index; in short: as §1
[11] = Selectivity index, ratio of TC50 for african green monkey Vero cells to IC50 for Coxsackievirus B2 infected in african green monkey Vero cells; type: toxicity, cell-based; settings: read-out: Selectivity Index; in short: as §1

| SMILES | selectivity ratio [1] | selectivity ratio [2] | selectivity ratio [3] | CC50 at 24 h [4] | IC50 (Coxsackievirus [5]) | IC50 (Coxsackievirus [6]) | IC50 (Coxsackievirus [7]) | IC50 (Coxsackievirus [8]) | IC50 (Coxsackievirus [9]) | selectivity ratio [10] | selectivity ratio [11] |
| --- | --- | --- | --- | --- | --- | --- | --- | --- | --- | --- | --- |
| COC(=O)C/C=C\[C@@H]1[C@H]2CCCN3CCC[C@@H](CN1S(=O)(=O)c1cccc(C#N)c1)[C@@H]23 | 46.7 | 177 | 188 | 543 µM | 2.6 µM | 12.6 µM | 10.5 µM | 3.07 µM | 2.81 µM | 174 | 38.9 |
| N#Cc1cccc(S(=O)(=O)N2C[C@@H]3CCCN4CCC[C@@H]([C@H]34)[C@H]2/C=C\CC(=O)O)c1 |  | 42.7 |  | 745 µM |  |  |  | 17.4 µM |  |  |  |
| N#Cc1ccc(S(=O)(=O)N2C[C@@H]3CCCN4CCC[C@@H]([C@H]34)[C@H]2/C=C\CC(=O)O)cc1 |  | 14.2 |  | 745 µM |  |  |  | 52.4 µM |  |  |  |
| O=C(O)C/C=C\[C@@H]1[C@H]2CCCN3CCC[C@@H](CN1S(=O)(=O)c1ccc(C(F)(F)F)cc1)[C@@H]23 |  | 14.7 |  | 272 µM |  |  |  | 18.6 µM |  |  |  |
| O=C(O)C/C=C\[C@@H]1[C@H]2CCCN3CCC[C@@H](CN1S(=O)(=O)c1ccccc1[N+](=O)[O-])[C@@H]23 |  | 36.8 |  | 595 µM |  |  |  | 16.2 µM |  |  |  |
| O=C(O)C/C=C\[C@@H]1[C@H]2CCCN3CCC[C@@H](CN1S(=O)(=O)c1cccc([N+](=O)[O-])c1)[C@@H]23 |  | 7 |  | 445 µM |  |  |  | 63.6 µM |  |  |  |
| O=C(O)C/C=C\[C@@H]1[C@H]2CCCN3CCC[C@@H](CN1S(=O)(=O)c1ccc([N+](=O)[O-])cc1)[C@@H]23 |  | 6.2 |  | 309 µM |  |  |  | 49.8 µM |  |  |  |
| O=C(O)C/C=C\[C@@H]1[C@H]2CCCN3CCC[C@@H](CN1S(=O)(=O)c1cc(Br)c(Br)s1)[C@@H]23 |  | 3.6 |  | 191 µM |  |  |  | 53.1 µM |  |  |  |
| N#Cc1cccc(S(=O)(=O)N2C[C@@H]3CCCN4CCC[C@@H]([C@H]34)[C@H]2/C=C\CCO)c1 |  | 27 |  | 148 µM |  |  |  | 5.47 µM |  |  |  |
| O=S(=O)(c1cccc(C(F)(F)F)c1)N1C[C@@H]2CCCN3CCC[C@@H]([C@H]23)[C@H]1/C=C\CCO |  | 6.2 |  | 93.5 µM |  |  |  | 15 µM |  |  |  |
| O=S(=O)(c1ccc(C(F)(F)F)cc1)N1C[C@@H]2CCCN3CCC[C@@H]([C@H]23)[C@H]1/C=C\CCO |  | 22.4 |  | 93.5 µM |  |  |  | 4.17 µM |  |  |  |
| O=[N+]([O-])c1ccccc1S(=O)(=O)N1C[C@@H]2CCCN3CCC[C@@H]([C@H]23)[C@H]1/C=C\CCO | 46.8 | 153 | 116 | 354 µM | 1.46 µM | 1.44 µM | 3.63 µM | 2.31 µM | 0.62 µM | 276 | 117 |
| O=[N+]([O-])c1ccc(S(=O)(=O)N2C[C@@H]3CCCN4CCC[C@@H]([C@H]34)[C@H]2/C=C\CCO)cc1 |  | 15.6 |  | 265 µM |  |  |  | 17 µM |  |  |  |
| COC(=O)CCC[C@@H]1[C@H]2CCCN3CCC[C@@H](CN1S(=O)(=O)c1cccc(C#N)c1)[C@@H]23 |  | 24.6 |  | 288 µM |  |  |  | 11.7 µM |  |  |  |
| COC(=O)CCC[C@@H]1[C@H]2CCCN3CCC[C@@H](CN1S(=O)(=O)c1ccc(C(F)(F)F)cc1)[C@@H]23 |  | 28.9 |  | 73.4 µM |  |  |  | 2.54 µM |  |  |  |
| COC(=O)CCC[C@@H]1[C@H]2CCCN3CCC[C@@H](CN1S(=O)(=O)c1ccccc1[N+](=O)[O-])[C@@H]23 |  | 16.7 |  | 399 µM |  |  |  | 23.9 µM |  |  |  |
| COC(=O)CCC[C@@H]1[C@H]2CCCN3CCC[C@@H](CN1S(=O)(=O)c1cccc([N+](=O)[O-])c1)[C@@H]23 |  | 19.7 |  | 68.9 µM |  |  |  | 3.51 µM |  |  |  |
| COC(=O)CCC[C@@H]1[C@H]2CCCN3CCC[C@@H](CN1S(=O)(=O)c1cccc(C(F)(F)F)c1)[C@@H]23 |  | 92.4 | 144 | 193 µM | 1.28 µM | 7.61 µM |  | 1.98 µM | 0.44 µM | 139 | 16.7 |
| N#Cc1cccc(S(=O)(=O)N2C[C@@H]3CCCN4CCC[C@@H]([C@H]34)[C@H]2CCCC(=O)O)c1 |  | 5.2 |  | 428 µM |  |  |  | 82.3 µM |  |  |  |
| O=C(O)CCC[C@@H]1[C@H]2CCCN3CCC[C@@H](CN1S(=O)(=O)c1ccc(C(F)(F)F)cc1)[C@@H]23 |  | 5.2 |  | 392 µM |  |  |  | 75.4 µM |  |  |  |
| O=C(O)CCC[C@@H]1[C@H]2CCCN3CCC[C@@H](CN1S(=O)(=O)c1ccccc1[N+](=O)[O-])[C@@H]23 |  | 5.2 |  | 410 µM |  |  |  | 78.9 µM |  |  |  |
| N#Cc1cccc(S(=O)(=O)N2C[C@@H]3CCCN4CCC[C@@H]([C@H]34)[C@H]2CCCCO)c1 |  | 13 |  | 147 µM |  |  |  | 11.3 µM |  |  |  |
| O=S(=O)(c1ccc(C(F)(F)F)cc1)N1C[C@@H]2CCCN3CCC[C@@H]([C@H]23)[C@H]1CCCCO |  | 35.5 |  | 233 µM |  |  |  | 6.55 µM |  |  |  |
| O=[N+]([O-])c1ccccc1S(=O)(=O)N1C[C@@H]2CCCN3CCC[C@@H]([C@H]23)[C@H]1CCCCO |  | 6.8 |  | 244 µM |  |  |  | 35.7 µM |  |  |  |
| NC(=O)c1ncn([C@@H]2O[C@H](CO)[C@@H](O)[C@H]2O)n1 [RIBAVIRIN] |  |  |  | 8200 µM | 1950 µM | 2100 µM | 911 µM | 695 µM | 1710 µM |  |  |

Source: ChEMBL document CHEMBL3425484, “Novel N-benzenesulfonyl sophocarpinol derivatives as coxsackie B virus inhibitors” (ACS Med Chem Lett, 2015)
